Values joined by “and” are separate entries in the source; they are usually repeats but may differ in a detail not shown here. Identical values can stand only once. Active and inactive are the calls of the source.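 The calls were made as follows: active = signal drops and an active concentration is fitted at or below ten times the top valid dose of that sample; inconclusive = flat fit between -70 and -30%, or poor fit quality; inactive = the rest.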
Columns and labels:
[1] = test system: Vibrio harveyi BB721 quorum sensing luminescence, 9 h; assay: reduction of constitutive QS bioluminescence – strain BB721, dry powder, set 2, counter-screen for LuxS inhibitor project, dose response (AID 493096)
Procedure, shortened: (§1)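 Material: Vibrio harveyi BB721, strain with quorum sensing constitutively on. Buffer or medium: AB medium. Schedule: compound exposure of 9 h at 30 °C.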

[2] = as above; conditions: Vibrio harveyi BB721 quorum sensing luminescence, 9 h; at 16 µM (top of the series)
Procedure, shortened: as §1

Structure (SMILES)	AC50 [1]	activity change, negative = inhibition [2]
Cc1cccc(NS(=O)(=O)c2ccc(Oc3ccccc3)cc2)n1	11.1 µM and 15.4 µM	
Cc1cccc(NC(=O)c2ccc(Oc3ccccc3)cc2)n1	14.9 µM	
CCc1ccc(S(=O)(=O)Nc2ccc(Br)cn2)cc1	14.8 µM	
COc1cc(NC(=O)CN2C(=O)NC(c3ccccc3)(c3ccccc3)C2=O)cc(OC)c1	0.769 µM and 1.14 µM	
CCc1ccc(C(=O)Nc2ccc(Br)cn2)cc1		-2.33% (inactive)
O=C1C=C/C(=C/Br)O1	6.86 µM	

Source: PubChem BioAssay AID493096 (Broad Institute, 2011)
